Activity calls are given as the source filed them.

Assay [1] deals with T1, P2X purinoceptor 7 (Rattus norvegicus) (UniProt Q64663).
T1 sequence (whole entry): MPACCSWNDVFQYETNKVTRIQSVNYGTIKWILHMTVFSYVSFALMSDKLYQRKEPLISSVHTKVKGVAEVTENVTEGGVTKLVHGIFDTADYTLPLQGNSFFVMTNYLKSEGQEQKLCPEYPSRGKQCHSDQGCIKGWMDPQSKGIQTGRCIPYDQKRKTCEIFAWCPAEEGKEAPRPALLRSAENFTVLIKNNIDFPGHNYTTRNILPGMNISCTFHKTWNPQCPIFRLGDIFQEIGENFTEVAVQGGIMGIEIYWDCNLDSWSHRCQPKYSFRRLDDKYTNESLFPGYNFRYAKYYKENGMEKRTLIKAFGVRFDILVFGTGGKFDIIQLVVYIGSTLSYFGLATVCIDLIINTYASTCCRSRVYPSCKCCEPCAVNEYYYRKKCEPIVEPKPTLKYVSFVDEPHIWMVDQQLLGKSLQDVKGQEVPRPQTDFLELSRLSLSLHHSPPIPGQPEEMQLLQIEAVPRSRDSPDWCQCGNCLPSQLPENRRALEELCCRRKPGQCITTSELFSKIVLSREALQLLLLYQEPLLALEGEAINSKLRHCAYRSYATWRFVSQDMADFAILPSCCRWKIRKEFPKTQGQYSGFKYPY
Description: Agonist activity at P2X7 in Sprague-Dawley rat synaptosome assessed as [3H]D-aspartate efflux at 100 uM for 120 secs by liquid scintillation counting. The note with it: Brain.

In assay [2] the test system is Rattus norvegicus. Description: Antinociceptive activity against carrageenan-induced hyperalgesia in rat assessed as paw pressure at 40 mg/kg, po measured after 60 mins (reference value: 31.8 +/- 2.2 g). The assay is classed as functional. The method in brief: (§1)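 Rats received intraplantar carrageenan before oral dosing. Paw-pressure withdrawal threshold (g) was measured before treatment and at 15, 30, 60 and 90 min after it. Carrageenan-injected rats given vehicle served as reference, with saline-injected rats as a further control.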

The subject of assay [3] is Rattus norvegicus. Description: Antinociceptive activity against carrageenan-induced hyperalgesia in rat assessed as paw pressure at 40 mg/kg, po measured after 90 mins (reference value: 34.8 +/- 3.1 g). Format: functional. The method in brief: as §1
Assay [4] relates to Rattus norvegicus. Description: Antinociceptive activity against carrageenan-induced hyperalgesia in rat assessed as paw pressure at 10 mg/kg, po measured after 15 mins (reference value: 32.8 +/- 2.9 g). Format: functional. The method in brief: as §1
Assay [5] deals with T1, P2X purinoceptor 7 (Rattus norvegicus). As to the kind of experiment: Antagonist activity at P2X7 in Sprague-Dawley rat synaptosome assessed as inhibition of BzATP-induced [3H]D-aspartate efflux preincubated at 0.1 uM for 8 mins by liquid scintillation counting. The settings on record: Brain. The method in brief: (§2)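 Purified rat cerebrocortical synaptosomes loaded with [3H]D-aspartate and superfused. 100 μM BzATP added for 120 s. Compound added 8 min before BzATP. Ca2+-free conditions used medium with 0.5 mM EGTA, added 18 min before BzATP. Log concentration–response for inhibition of evoked efflux. Mean ± SEM of 3−12 independent experiments in triplicate.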

For assay [6], the system named is Rattus norvegicus. Description: Antinociceptive activity against carrageenan-induced hyperalgesia in rat assessed as paw pressure at 60 mg/kg, po measured after 30 mins (reference value: 30.6 +/- 3.2 g). The assay is classed as functional. The method in brief: as §1
Assay [7] relates to Rattus norvegicus. Description: Antinociceptive activity against carrageenan-induced hyperalgesia in rat assessed as paw pressure at 10 mg/kg, po measured after 60 mins (reference value: 31.8 +/- 2.2 g). The assay is classed as functional. The method in brief: as §1
Assay [8] has as its system Rattus norvegicus. As to the kind of experiment: Antinociceptive activity against carrageenan-induced paw edema in rat assessed as paw edema volume at 60 mg/kg, po measured after 30 mins (reference value: 2.71+/- 0.08 ml). The assay is classed as functional. (The carrageenan paw model is a standard test of acute inflammation.)
The test system of assay [9] is Rattus norvegicus. As to the kind of experiment: Antinociceptive activity against carrageenan-induced hyperalgesia in rat assessed as paw pressure at 10 mg/kg, po measured after 30 mins (reference value: 30.6 +/- 3.2 g). The assay is classed as functional. The method in brief: as §1
For assay [10], the system named is Rattus norvegicus. As to the kind of experiment: Antinociceptive activity against carrageenan-induced paw edema in rat assessed as paw edema volume at 10 mg/kg, po measured after 30 mins (reference value: 2.71+/- 0.08 ml). The assay is classed as functional.
For assay [11], the system named is Mus musculus. As to the kind of experiment: Analgesic activity in Swiss albino mouse assessed as inhibition of acetic acid-induced abdominal contraction at 10 to 60 mg/kg, po measured after 30 mins. Format: functional, organism-based. The settings on record: Abdominal cavity.
For assay [12], the target named is T1, P2X purinoceptor 7 (Rattus norvegicus). As to the kind of experiment: Antagonist activity at P2X7 in Sprague-Dawley rat synaptosome assessed as inhibition of BzATP-induced [3H]D-aspartate efflux preincubated at 0.1 uM for 8 mins by liquid scintillation counting in absence of extracellular Ca2+. The settings on record: Brain. The method in brief: as §2
The test system of assay [13] is Rattus norvegicus. As to the kind of experiment: Antinociceptive activity against carrageenan-induced paw edema in rat assessed as paw edema volume at 40 mg/kg, po measured after 30 mins (reference value: 2.71+/- 0.08 ml). The assay is classed as functional.
Assay [14] concerns Rattus norvegicus. Description: Antinociceptive activity against carrageenan-induced hyperalgesia in rat assessed as paw pressure at 10 mg/kg, po measured after 90 mins (reference value: 34.8 +/- 3.1 g). The assay is classed as functional. The method in brief:
as §1

Assay [15] relates to Rattus norvegicus. Description: Antinociceptive activity against carrageenan-induced hyperalgesia in rat assessed as paw pressure at 60 mg/kg, po measured after 15 mins (reference value: 32.8 +/- 2.9 g). Format: functional. The method in brief:
as §1

The species named for assay [16] is Rattus norvegicus. As to the kind of experiment: Inhibition of K+ depolarization-induced [3H]D-aspartate efflux in Sprague-Dawley rat synaptosome preincubated at 0.1 uM for 8 mins by liquid scintillation counting. The assay is classed as functional, tissue-based. The settings on record: Brain. The method in brief:
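Purified rat cerebrocortical synaptosomes loaded with [3H]D-aspartate and superfused. Depolarization with KCl added for 120 s. Compound added 8 min before K+ depolarization. Evoked efflux measured as mean ± SEM of 3−12 independent experiments in triplicate.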

The test system of assay [17] is Rattus norvegicus. As to the kind of experiment: Antinociceptive activity against carrageenan-induced hyperalgesia in rat assessed as paw pressure at 60 mg/kg, po measured after 60 mins (reference value: 31.8 +/- 2.2 g). Format: functional. The method in brief:
as §1

Assay [18] has as its system Rattus norvegicus. Description: Antinociceptive activity against carrageenan-induced hyperalgesia in rat assessed as paw pressure at 40 mg/kg, po measured after 30 mins (reference value: 30.6 +/- 3.2 g). The assay is classed as functional. The method in brief: as §1
Assay [19] concerns Rattus norvegicus. As to the kind of experiment: Antinociceptive activity against carrageenan-induced hyperalgesia in rat assessed as paw pressure at 60 mg/kg, po measured after 90 mins (reference value: 34.8 +/- 3.1 g). Format: functional. The method in brief:
as §1

Assay [20] has as its system Rattus norvegicus. Description: Antinociceptive activity against carrageenan-induced hyperalgesia in rat assessed as paw pressure at 40 mg/kg, po measured after 15 mins (reference value: 32.8 +/- 2.9 g). The assay is classed as functional. The method in brief:
as §1

Assay [21] deals with Mus musculus. As to the kind of experiment: Analgesic activity in Swiss albino mouse assessed as inhibition of acetic acid-induced abdominal contraction at 20 to 60 mg/kg, po measured after 30 mins. The settings on record: Abdominal cavity. The assay is classed as functional, organism-based.
For assay [22], the target named is T1, P2X purinoceptor 7 (Rattus norvegicus). As to the kind of experiment: Antagonist activity at P2X7 in Sprague-Dawley rat synaptosome assessed as inhibition of BzATP-induced [3H]D-aspartate efflux preincubated at 10 uM for 8 mins by liquid scintillation counting. The note with it: Brain. The method in brief:
as §2

For assay [23] the target is unchanged. Description: Antagonist activity at P2X7 in Sprague-Dawley rat synaptosome assessed as inhibition of BzATP-induced [3H]D-aspartate efflux preincubated at 10 uM for 8 mins by liquid scintillation counting in absence of extracellular Ca2+. The note with it: Brain. The method in brief:
as §2

As for `Nc1ncnc2c1ncn2[C@@H]1O[C@H](COP(=O)(O)OP(=O)(O)OP(=O)(O)O)[C@@H](OC(=O)c2ccc(C(=O)c3ccccc3)cc2)[C@H]1O`, the result in [1] was Active.
As to `CCOc1ccc(Nc2ccc(/C(=C3C=C/C(=[N+](/CC)Cc4cccc(S(=O)(=O)[O-])c4)C=C/3C)c3ccc(N(CC)Cc4cccc(S(=O)(=O)[O-])c4)cc3C)cc2)cc1.[Na+]` [BRILLIANT BLUE G], the Activity worked out at 45.6 g with Rattus norvegicus [2]; 40.2 g in the assay with Rattus norvegicus [3]; 38.7 g in the assay with Rattus norvegicus [4]; 49.6 g with Rattus norvegicus [6]; 38.5 g in the assay with Rattus norvegicus [7]; 2.21 mL in the assay on Rattus norvegicus [8]. Moreover, the Activity with Rattus norvegicus [9] worked out at 43.1 g; in the assay on Rattus norvegicus [10], 2.63 mL; in the assay on Rattus norvegicus [13] it was 2.17 mL; in the assay with Rattus norvegicus [14], 37.1 g; in the assay on Rattus norvegicus [15], 47.2 g; with Rattus norvegicus [17] it was 43.8 g. Besides, the values for the Activity with Rattus norvegicus [18], in the assay with Rattus norvegicus [19] and in the assay with Rattus norvegicus [20] were 50.8 g, 36.2 g and 46.3 g, respectively. For the same compound, the inhibition result (in assay [5]; with Mus musculus [11]; in assay [12]) was “Active” throughout. Further, in the assay listed under Rattus norvegicus [16], the inhibition entry is “inactive”.
As to `O=C(NC1(C(=O)NCCc2c[nH]cn2)C2CC3CC(C2)CC1C3)c1ccccc1` (stereo unspecified), the inhibition entry in the assay with Mus musculus [21] was “Active”.
Take `O=C(NC1(C(=O)NCCc2ccccc2)C2CC3CC(C2)CC1C3)c1ccccc1` (stereo unspecified): the inhibition result in the assay with Mus musculus [21] is “inactive”.
Turning to `N[C@H](c1ccccc1)[C@H](NC(=O)C1(NC(=O)c2ccccc2)C2CC3CC(C2)CC1C3)c1ccccc1` (stereo partly specified), the inhibition result with Mus musculus [11] is “Active”.
For `C[C@@H](NC(=O)C1(NC(=O)c2ccccc2)C2CC3CC(C2)CC1C3)C(=O)O` (stereo partly specified), in the assay on Mus musculus [21], the inhibition entry is “inactive”.
Take `Clc1cccc(-c2nnnn2Cc2cccnc2)c1Cl`: the inhibition entry in [22] and in [23] was “Active” throughout.

The values are drawn from ChEMBL document CHEMBL2407036, “Flow Synthesis and Biological Studies of an Analgesic Adamantane Derivative That Inhibits P2X7-Evoked Glutamate Release” (ACS Med Chem Lett, 2013).
